Data published in ChEMBL document CHEMBL1122840, “SAR studies in the field of calcium(II) antagonists. Effect of modifications at the tetrasubstituted carbon of verapamil-like compounds” (1985).

Key:
Cavia porcellus [1] = organism: Cavia porcellus; assay: Coronary perfusion pressure of isolated guinea pig heart at dose 0.005 (ug/heart); format: functional
How it was run: (§1)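 Heart perfused via an aortic inflow cannula; coronary perfusion pressure was recorded in that cannula with a pressure transducer. After 30-min stabilization, drug dissolved in perfusion liquid was injected through a side arm over 1 min, at constant volume. Six preparations per compound; mean, SE and percent of basal value were calculated for each dose.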

Cavia porcellus [2] = organism: Cavia porcellus; assay: Coronary perfusion pressure of isolated guinea pig heart at dose 0.05 (ug/heart); format: functional; how it was run: as §1
Cavia porcellus [3] = organism: Cavia porcellus; assay: Coronary perfusion pressure of isolated guinea pig heart at dose 0.5 (ug/heart); format: functional; how it was run: as §1
Cavia porcellus [4] = organism: Cavia porcellus; assay: Coronary perfusion pressure of isolated guinea pig heart at dose 5 (ug/heart); format: functional; how it was run: as §1
Cavia porcellus [5] = organism: Cavia porcellus; assay: Left ventricular pressure of isolated guinea pig heart at dose 0.005 (ug/heart); format: functional, Cardiac ventricle
How it was run: (§2)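 Perfused heart, 30-min stabilization, then a 1-min constant-volume injection of drug dissolved in perfusion liquid via a side arm of the aortic inflow cannula. Six preparations per compound; mean, SE and percent of basal value were calculated for each dose.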

Cavia porcellus [6] = organism: Cavia porcellus; assay: Left ventricular pressure of isolated guinea pig heart at dose 0.05 (ug/heart); format: functional, Cardiac ventricle; how it was run: as §2
Cavia porcellus [7] = organism: Cavia porcellus; assay: Left ventricular pressure of isolated guinea pig heart at dose 0.5 (ug/heart); format: functional, Cardiac ventricle; how it was run: as §2
Cavia porcellus [8] = organism: Cavia porcellus; assay: Left ventricular pressure of isolated guinea pig heart at dose 5 (ug/heart); format: functional, Cardiac ventricle; how it was run: as §2
Cavia porcellus [9] = organism: Cavia porcellus; assay: Heart rate of isolated guinea pig heart at dose 0.005 (ug/heart); format: functional
How it was run: (§3)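 Rate was derived from the left ventricular pressure tracing of the perfused heart. Drug dissolved in perfusion liquid was given as a 1-min side-arm injection into the aortic inflow cannula after 30-min stabilization, at constant volume. Six preparations per compound; values expressed as mean, SE and percent of basal for each dose.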

Cavia porcellus [10] = organism: Cavia porcellus; assay: Heart rate of isolated guinea pig heart at dose 0.05 (ug/heart); format: functional; how it was run: as §3
Cavia porcellus [11] = organism: Cavia porcellus; assay: Heart rate of isolated guinea pig heart at dose 0.5 (ug/heart); format: functional; how it was run: as §3
Cavia porcellus [12] = organism: Cavia porcellus; assay: Heart rate of isolated guinea pig heart at dose 5 (ug/heart); format: functional; how it was run: as §3
Cavia porcellus [13] = organism: Cavia porcellus; assay: Coronary perfusion pressure of isolated guinea pig heart at dose 5 ug/heart); format: functional; how it was run: as §1

| Structure (SMILES) | CPP (Cavia porcellus [1]) [mmHg] | CPP (Cavia porcellus [2]) [mmHg] | CPP (Cavia porcellus [3]) [mmHg] | CPP (Cavia porcellus [4]) [mmHg] | LVP (Cavia porcellus [5]) [mmHg] | LVP (Cavia porcellus [6]) [mmHg] | LVP (Cavia porcellus [7]) [mmHg] | LVP (Cavia porcellus [8]) [mmHg] | HR (Cavia porcellus [9]) [beats min-1] | HR (Cavia porcellus [10]) [beats min-1] | HR (Cavia porcellus [11]) [beats min-1] | HR (Cavia porcellus [12]) [beats min-1] | CPP (Cavia porcellus [13]) [mmHg] |
| --- | --- | --- | --- | --- | --- | --- | --- | --- | --- | --- | --- | --- | --- |
| COc1ccc(CCN(C)CCCC(c2ccccc2)(c2ccccc2)C(C)C)cc1OC.O=C(O)C(=O)O | 46.3 | 50 | 49.3 | 49.3 | 74.3 | 65.3 | 66.7 | 65.3 | 155.3 | 154.7 | 150 | 150.7 | – |
| COc1ccc(CCN(C)CCC=C2c3ccccc3-c3ccccc32)cc1OC.O=C(O)C(=O)O | 50 | 50 | 51 | 51 | 53 | 53 | 54 | 54 | 210 | 210 | 208 | 208 | – |
| COc1ccc(CCN(C)CCC=C(c2ccccc2)c2ccccc2)cc1OC.O=C(O)C(=O)O | 48 | 51 | 47.3 | 47.3 | 75.7 | 75.3 | 75.7 | 75.7 | 150 | 150 | 150 | 150 | – |
| COc1ccc(CCN(C)C/C=C/C2(C(C)C)c3ccccc3-c3ccccc32)cc1OC.O=S(=O)(O)O | 83.8 | 82.4 | 77 | 74.4 | 43.2 | 43.2 | 44 | 43.2 | 182.6 | 177.8 | 180.6 | 176.6 | – |
| COc1ccc(CCN(C)CCCC2c3ccccc3-c3ccccc32)cc1OC.O=C(O)C(=O)O | 52 | 52 | 56 | 51.3 | 88.5 | 89.5 | 91.2 | 89.3 | 150 | 150 | 150 | 149.3 | – |
| COc1ccc(CCN(C)CCCC2(C#N)c3ccccc3-c3ccccc32)cc1OC.[O-][Cl+3]([O-])([O-])O | 47.7 | 45.2 | 45 | – | 47.2 | 41.8 | 38.7 | 38.5 | 213 | 208 | 203 | 194.8 | 43.8 |
| COc1ccc(CCN(C)CCCC(C#N)(c2ccccc2)c2ccccc2)cc1OC.[O-][Cl+3]([O-])([O-])O | 73 | 72.6 | 71.2 | 68.7 | 31.6 | 28.6 | 27.8 | 26.8 | 162 | 160.2 | 159.8 | 158.3 | – |
| COc1ccc(CCN(C)CCCC(c2ccccc2)c2ccccc2)cc1OC.O=C(O)C(=O)O | 48 | 48 | 48.7 | 47.3 | 67.5 | 67.5 | 67.4 | 66.7 | 152 | 152 | 152 | 152 | – |
| COc1ccc(CCN(C)CCCC2(C(C)C)c3ccccc3-c3ccccc32)cc1OC.O=S(=O)(O)O | 76.4 | 78.6 | 78.4 | 78.4 | 38.4 | 38 | 37 | 36 | 211 | 209 | 207 | 204.4 | – |
| COc1ccc(CCN(C)CCCC2(C#N)c3ccccc3-c3ccccc32)cc1OC.O=C(O)C(=O)O | 44.2 | 42 | 42 | 41.2 | 43.3 | 41.7 | 41.3 | 39.5 | 211.5 | 209.7 | 206 | 205 | – |
| COc1ccc(CCN(C)CCCC(C#N)(c2ccc(OC)c(OC)c2)C(C)C)cc1OC (configuration not stated) [VERAPAMIL] | 51.7 | 50.3 | 49.7 | 48.8 | 25.7 | 24 | 21.5 | 13 | 210 | 203.8 | 200.3 | 188 | – |
